rRNA inh HTS – reduced GFP signal of wild-type E. coli, primary screen, bacterial rRNA inhibitor project, GFP/RFP fluorescence, OD600, single point; E. coli WT GFP vs humanized-ribosome RFP mutants, 24 h; hits give low values; DMSO median 0, no signal -100; GFP signal change (wild-type ribosome), % (test concentration not listed); hit rate 1.6% among 350,000; AID 720706, 2013;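 active = significant combined selectivity score with lowered wild-type GFP, culture density cut under 30%, mutant RFP and density less affected; inactive = any of these conditions unmet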
hiPSC survival – enhancers of single-cell hiPSC survival, primary screen, ATPlite luminescence; 100% = ROCK inhibitor wells, 0% = DMSO; survival enhancement, % at 20 µM; hit rate 0.044% among 360,000; AID 602274, 2012; in the data active = survival enhancement above about 18%;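 note: cells exposed to compounds for 16 hours before the ATP read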
Cneo AK release – Cryptococcus neoformans cell lysis inducers, primary screen, AK release luminescence, single concentration; C. neoformans lysis, adenylate kinase release luminescence, 4 h; normalised: neutral wells 0, clomiphene wells 100; lysis activity, % at 15 µM; hit rate 0.2% among 360,000; AID 651654, 2012;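 active = mean lysis activity across replicates of at least 80%, whatever share of replicates individually reach that level; inactive = mean lysis activity below 80%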
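Material – Cryptococcus neoformans yeast cells · Quantity – 5 × 10^6 yeast cells/mL · Buffer or medium – YPD medium · Compound – single dose · Timing – 4 h static compound exposure, 37 °C, read 1 h post-reagent · Signal – adenylate kinase release luminescence · Read-out basis – lysis from increased AK signal · Benchmarks – Clomiphene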
DAGLB inh – DAGLB lipase inhibitors, primary screen, biochemical, fluorescence, HTS; HEK293T DAGLB membrane lysate, EnzChek fluorogenic substrate; hit rate 0.059% among 340,000; AID 504411, 2011; Diacylglycerol lipase-beta (Homo sapiens), Q8NCG7; inhibition, % at 5.17 µM; in the data active = inhibition above about 34%;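 note: 0% = enzyme with vehicle and 100% = wells lacking enzyme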
Target sequence (Q8NCG7 whole entry, looked up): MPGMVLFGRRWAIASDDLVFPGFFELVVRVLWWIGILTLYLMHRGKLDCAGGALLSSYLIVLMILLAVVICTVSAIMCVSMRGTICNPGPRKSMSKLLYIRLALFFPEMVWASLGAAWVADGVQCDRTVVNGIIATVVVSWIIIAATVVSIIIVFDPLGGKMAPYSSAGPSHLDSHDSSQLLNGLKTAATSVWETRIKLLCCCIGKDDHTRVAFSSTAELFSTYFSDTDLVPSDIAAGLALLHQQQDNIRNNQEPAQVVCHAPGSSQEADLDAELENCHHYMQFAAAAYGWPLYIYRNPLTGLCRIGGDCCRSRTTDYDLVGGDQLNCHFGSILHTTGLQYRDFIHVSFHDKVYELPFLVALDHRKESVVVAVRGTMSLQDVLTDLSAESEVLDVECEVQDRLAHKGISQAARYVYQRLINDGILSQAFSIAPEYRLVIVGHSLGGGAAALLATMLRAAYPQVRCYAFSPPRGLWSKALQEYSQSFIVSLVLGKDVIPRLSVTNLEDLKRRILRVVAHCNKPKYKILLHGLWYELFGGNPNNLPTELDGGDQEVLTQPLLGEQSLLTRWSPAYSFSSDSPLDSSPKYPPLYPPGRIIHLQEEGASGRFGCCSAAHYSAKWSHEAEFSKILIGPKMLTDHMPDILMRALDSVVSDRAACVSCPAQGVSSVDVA
SKN-1 inh – suppressors of acrylamide-induced Pgst-4::GFP reporter in worms, primary screen, SKN-1 inhibitor project, whole organism, uHTS, GFP/RFP fluorescence ratio, strain VP596. C. elegans VP596 Pgst-4::GFP/RFP ratio, 24 h. AID 624304, 2012. inhibition, % at 21.8 µM. hit rate 0.49% among 360,000;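 active = interference check ratio from 0.5 to 1.5 plus GFP to RFP signal ratio inhibition reaching or exceeding a fixed threshold, cut at about 30% in these data, passing the limit was not always enough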
MT1-MMP act inh – blockers of MT1-MMP proenzyme processing, primary screen, HT1080 RFP-PRO-GFP cells, GFP/RFP fluorescence; GFP/RFP ratio change, % at 20 µM; Matrix metalloproteinase-14 (Homo sapiens), P50281; GFP/RFP ratio fluorescence, overnight; percent of plate control window, DMSO zero; hit rate 0.061% among 360,000; AID 651647, 2012;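 active = GFP/RFP ratio change of at least 30% with cell ATP level not reduced by more than half and red fluorescence within 50% of control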
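Test system: HT1080 RFP-PRO-GFP cells; Benchmarks: DMSO and RFP-L50D-GFP cell wells; Timing: cells overnight before dosing, compound overnight, 37 °C, 5% CO2; Compound: one 20 µM compound dose with 1% DMSO; Read-out: GFP/RFP fluorescence ratio.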
* = called active by the depositor; ! = not confirmed by another sample. Rows were chosen to be rich in hits. Some 1.8% of all compounds tested hit in one or more screens of this group.

For C[C@H](CO)N1C[C@H](C)[C@H](CN(C)Cc2ccccc2)Oc2cc(C#Cc3ccccn3)ccc2S1(=O)=O the results were rRNA inh HTS -6.8 and Cneo AK release 99.0*.
Cc1ccc(C(=O)NNC(=O)c2ccc3ccccc3c2O)cc1 was read as rRNA inh HTS -27.3*, hiPSC survival -0.9, Cneo AK release -1.8, DAGLB inh 5.0, SKN-1 inh -12.0 and MT1-MMP act inh 3.0.
`Cc1cc(=O)[nH]c2c(C)c(N)ccc12` gave hiPSC survival -0.6, Cneo AK release 1.2, DAGLB inh -0.2, SKN-1 inh -2.2 and MT1-MMP act inh 3.5.
COc1ccc(NC(=O)COC(=O)c2c3c(nc4ccccc24)CCCC3)cc1 was read as hiPSC survival 3.3, Cneo AK release -1.8, DAGLB inh -6.0, SKN-1 inh 12.6 and MT1-MMP act inh 3.0.
CCN(CC)CCN(C(=O)c1ccc(Br)s1)c1nc2cc3c(cc2s1)OCO3 was read as rRNA inh HTS 2.7, hiPSC survival 0.3, DAGLB inh 1.4, SKN-1 inh 10.6 and MT1-MMP act inh 0.9.
For C[C@H]1CCCCO[C@@H](CN(C)Cc2ccncc2)[C@@H](C)CN([C@@H](C)CO)C(=O)c2cc(NC(=O)c3ccncc3)ccc2O1 the results were rRNA inh HTS -3.3 and Cneo AK release -1.2.
For O=C(Nc1ccc(F)cc1)N[C@H]1CC[C@H](CCNS(=O)(=O)c2cccc(Cl)c2)O[C@@H]1CO the results were rRNA inh HTS -17.4*!, Cneo AK release 2.3, SKN-1 inh 5.0 and MT1-MMP act inh 1.2.
For CC(C)COc1ccc(-c2nnc(-c3ccco3)o2)cc1 the results were hiPSC survival -2.6, Cneo AK release -3.1, DAGLB inh -10.9, SKN-1 inh 43.2* and MT1-MMP act inh 3.8.
For COc1ccc(N(C(=O)CSCC(=O)Nc2cc(C)on2)C(C(=O)NC2CCCCC2)c2ccc(O)c(O)c2)cc1 (stereo not drawn) the results were rRNA inh HTS -18.1*, hiPSC survival 4.9, DAGLB inh 3.9, SKN-1 inh -1.2 and MT1-MMP act inh 7.2.
`O=C(/C=C/c1ccc(Cl)cc1)N(Cc1cccs1)C1CCS(=O)(=O)C1` (stereo not drawn) gave rRNA inh HTS -20.4, hiPSC survival -0.5, Cneo AK release -1.7, DAGLB inh -2.0, SKN-1 inh 10.7 and MT1-MMP act inh -0.5.
`CCOc1ccc(CCNC(=O)CCc2nc3ccccc3[nH]2)cc1OCC` gave rRNA inh HTS -19.8*, hiPSC survival 2.3, DAGLB inh 2.2, SKN-1 inh -8.5 and MT1-MMP act inh -2.5.
Screening C[C@H](CO)N1C[C@H](C)[C@@H](CN(C)Cc2ccncc2)OCCCC[C@H](C)Oc2ccc(NC(=O)Nc3ccc(F)cc3)cc2C1=O returned rRNA inh HTS 3.8 and Cneo AK release 1.5.
For O=c1c2ccccc2oc2ccc(-c3ccc4[nH]ccc4c3)cc12 the results were hiPSC survival -2.3, Cneo AK release -3.2, DAGLB inh -1.8, SKN-1 inh 61.9* and MT1-MMP act inh -3.1.
`N#C/C(=C/c1ccco1)c1nc2ccccc2s1` gave hiPSC survival -2.8, Cneo AK release -1.1, DAGLB inh -8.1, SKN-1 inh 85.8* and MT1-MMP act inh -12.3.
Screening CCOC(=O)c1c(C)nc2sc3c(c2c1-c1ccc(OC)cc1)NC(c1ccccc1)NC3=O (stereo not drawn) returned hiPSC survival 25.8*, Cneo AK release -0.2, DAGLB inh 1.5, SKN-1 inh -1.9 and MT1-MMP act inh 5.4.
Screening COc1ccc(-c2[nH]ncc2CN2CCCC(C(=O)c3ccc(OC)cc3OC)C2)cc1 (stereo not drawn) returned rRNA inh HTS 7.3, hiPSC survival 2.6, DAGLB inh -2.3, SKN-1 inh 3.7 and MT1-MMP act inh -2.0.

Source: PubChem (several laboratories)
